Source: ChEMBL document CHEMBL1671645, “Pharmacokinetics and absorption of posaconazole oral suspension under various gastric conditions in healthy volunteers” (Antimicrob Agents Chemother, 2009)

What was measured:
Homo sapiens [1] = assay: Toxicity in healthy human assessed as asthenia at 400 mg BID, po administered as suspension for 7 days; assay type: organism-based; conditions: in vivo, 168 h
In short: (§1)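 Healthy volunteers monitored for adverse events, vital signs, clinical laboratory values and 12-lead ECG. Adverse events tabulated by body system or organ class and severity and summarized by treatment across the crossover regimens.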

[2] = Apparent volume of distribution in healthy human at 400 mg administered as single dose suspension coadministered with nutritional supplement and 10 mg metoclopramide; assay type: ADME, organism-based; conditions: in vivo, po, read-out: Vc/F
In short: (§2)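 A three-way crossover in 13 healthy subjects gave one 400 mg oral suspension dose with a nutritional supplement, either alone, with metoclopramide 10 mg orally three times daily on the day before and the day of dosing, or with a single 4 mg dose of loperamide. Plasma was taken 0–168 h for LC-MS/MS. Analysis was noncompartmental.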

Homo sapiens [3] = assay: Toxicity in healthy human assessed as adverse events at 400 mg administered as single dose suspension after consumption of high fat meal; assay type: organism-based; conditions: in vivo; in short: as §1
Homo sapiens [4] = assay: Apparent total body clearance in healthy human at 400 mg BID, po administered as suspension for 7 days coadministered with nutritional supplement; assay type: ADME, organism-based; conditions: in vivo, 168 h
In short: (§3)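 Twelve healthy subjects took oral suspension for 7 days as 400 mg BID or 200 mg QID, either fasting or with a Boost-type nutritional supplement, in a crossover with 14–21 day washouts. Nonfat snacks of 800 cal/day or less were allowed. Plasma was sampled 0–168 h after the day-7 morning dose only and analysed by LC-MS/MS. AUC is AUC_τ, normalized to dose.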

[5] = Cmax in fasted healthy human plasma at 400 mg administered as single dose suspension coadministered with acidic carbonated beverage and proton pump inhibitor; assay type: ADME, organism-based; parameters: dose 400 mg
In short: (§4)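 This was a four-way crossover in 12 healthy subjects with 7–10 day washouts. Each took one fasting 400 mg oral suspension dose, with 12 oz ginger ale and/or esomeprazole 40 mg once each morning on days −2 to 1, with dosing on day 1. Plasma was sampled 0–168 h and measured by LC-MS/MS (LLOQ 5.00 ng/ml). Analysis was noncompartmental, with CL/F = dose/AUC_I and V/F = (CL/F)/K.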

[6] = Apparent total body clearance in fasted healthy human at 400 mg administered as single dose suspension after 20 mins after consumption of high fat meal; assay type: ADME, organism-based; conditions: in vivo
In short: (§5)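 In a crossover of 12 healthy subjects, each took a single 400 mg oral suspension dose 5 min before, midway through (about 10 min into a 20-min meal), or 20 min after a high-fat meal of about 50 g fat. Plasma was drawn 0–168 h and measured by LC-MS/MS. Parameters are noncompartmental, with AUC to the last measurable time.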

[7] = Apparent volume of distribution in fasted healthy human at 400 mg administered as single dose suspension coadministered with acidic carbonated beverage; assay type: ADME, organism-based; conditions: in vivo, read-out: Vc/F; in short: as §4
[8] = Cmax in healthy human plasma at 200 mg QID, po administered as suspension for 7 days coadministered with nutritional supplement; assay type: ADME, organism-based; parameters: dose 200 mg, route oral; in short: as §3
[9] = Cmax in plasma in hematopoietic stem cell transplant recipient human with GVHD; assay type: ADME, organism-based
[10] = Tmax in healthy human at 400 mg administered as single dose suspension coadministered with nutritional supplement; assay type: ADME, organism-based; conditions: in vivo
In short: (§6)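 Single oral suspension dose with nutritional supplement, alone or with metoclopramide 10 mg orally three times daily on the day before and the day of dosing; three-way crossover, 7–10-day washout. EDTA plasma predose to 168 h, LC-MS/MS (LLOQ 5.00 ng/ml). t1/2 = ln(2)/K from terminal slope; Tmax median.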

[11] = AUC in fasted healthy human at 400 mg administered as single dose suspension 5 mins before consumption of high fat meal; assay type: ADME, organism-based; conditions: plasma; in short: as §5
Homo sapiens [12] = assay: Toxicity in healthy human assessed as adverse events at 400 mg administered as single dose suspension; assay type: organism-based; conditions: in vivo; in short: as §1
[13] = Half life in fasted healthy human at 200 mg QID, po administered as suspension for 7 days; assay type: ADME, organism-based; conditions: in vivo
In short: (§7)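 Healthy volunteers given oral suspension (40 mg/ml) for 7 days, fasted or with nutritional supplement (Boost); four-way crossover, 14–21-day washout, nonfat snacks ≤800 cal/day allowed. On day 7 only the morning dose was given; plasma sampled predose to 168 h after it. LC-MS/MS (LLOQ 5.00 ng/ml). t1/2 = ln(2)/K from log-linear terminal slope; Tmax as median.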

[14] = Tmax in fasted healthy human at 400 mg BID, po administered as suspension for 7 days; assay type: ADME, organism-based; conditions: in vivo; in short: as §7
[15] = Apparent volume of distribution in healthy human at 400 mg administered as single dose suspension coadministered with nutritional supplement and 4 mg loperamide as two 2 mg tablets; assay type: ADME, organism-based; conditions: in vivo, po, read-out: Vc/F; in short: as §2
[16] = Apparent volume of distribution in fasted healthy human at 400 mg administered as single dose suspension coadministered with proton pump inhibitor; assay type: ADME, organism-based; conditions: in vivo, read-out: Vc/F; in short: as §4
[17] = Half life in healthy human at 400 mg administered as single dose suspension coadministered with nutritional supplement and 10 mg metoclopramide; assay type: ADME, organism-based; conditions: in vivo; in short: as §6
[18] = Apparent total body clearance in healthy human at 400 mg administered as single dose suspension coadministered with nutritional supplement and 4 mg loperamide as two 2 mg tablets; assay type: ADME, organism-based; conditions: in vivo, po; in short: as §2
[19] = Apparent total body clearance in fasted healthy human at 400 mg administered as single dose suspension 5 mins before consumption of high fat meal; assay type: ADME, organism-based; conditions: in vivo; in short: as §5
[20] = Tmax in fasted healthy human at 400 mg administered as single dose suspension; assay type: ADME, organism-based; conditions: in vivo
In short: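 Single oral suspension dose in fasting healthy volunteers, alone, with 12 oz ginger ale, after esomeprazole 40 mg once each morning days −2 to 1, or both; four-way crossover, 7–10-day washout. EDTA plasma 0–168 h. LC-MS/MS (LLOQ 5.00 ng/ml). t1/2 = ln(2)/K from terminal log-linear regression; Tmax median.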

Homo sapiens [21] = assay: Toxicity in healthy human assessed as dizziness at 400 mg administered as single dose suspension coadministered with nutritional supplement; assay type: organism-based; conditions: in vivo
In short: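 Three-way randomized crossover in 13 healthy volunteers with a 7- to 10-day washout. Each period was one 400-mg oral posaconazole suspension dose with a nutritional supplement. Metoclopramide 10 mg was given orally three times daily on the day before and the day of dosing; loperamide was a single 4 mg. Safety was assessed from adverse events, tabulated by body system and severity per treatment.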

[22] = Apparent total body clearance in fasted healthy human at 400 mg administered as single dose suspension; assay type: ADME, organism-based; conditions: in vivo
Homo sapiens [23] = assay: Toxicity in healthy human assessed as adverse events at 400 mg BID, po administered as suspension for 7 days coadministered with nutritional supplement; assay type: organism-based; conditions: in vivo, 168 h; in short: as §1
Homo sapiens [24] = assay: Toxicity in healthy human assessed as adverse events at 400 mg administered as single dose suspension 5 mins before consumption of high fat meal; assay type: organism-based; conditions: in vivo; in short: as §1
Homo sapiens [25] = assay: Toxicity in healthy human assessed as dizziness at 200 mg QID, po administered as suspension for 7 days coadministered with nutritional supplement; assay type: organism-based; conditions: in vivo, 168 h
In short: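 Healthy volunteers (n = 12) took oral posaconazole suspension (40 mg/ml) with Boost at each dose for 7 days in a four-way randomized crossover with a 14- to 21-day washout. Subjects stayed fasted throughout, with nonfat snacks up to 800 cal/day allowed. Safety covered adverse events, vital signs, clinical labs and 12-lead ECG, with AEs tabulated by body system and severity per treatment.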

[26] = Apparent total body clearance in healthy human at 400 mg administered as single dose suspension coadministered with nutritional supplement; assay type: ADME, organism-based; conditions: in vivo; in short: as §2
Homo sapiens [27] = assay: Toxicity in healthy human assessed as asthenia at 200 mg QID, po administered as suspension for 7 days; assay type: organism-based; conditions: in vivo, 168 h; in short: as §1

With CC[C@@H]([C@H](C)O)n1ncn(-c2ccc(N3CCN(c4ccc(OC[C@@H]5CO[C@@](Cn6cncn6)(c6ccc(F)cc6F)C5)cc4)CC3)cc2)c1=O [POSACONAZOLE] the Activity (Homo sapiens [1]) was 25%, the Vd/F [2] was 2280 L and the Activity (Homo sapiens [3]) was 25%. It also gave a CL/F (Homo sapiens [4]) of 33.9 L/h, a Cmax [5] of 0.0933 µg/mL and a CL/F [6] of 395 mL/min. It also gave a Vd/F [7] of 1840 L, a Cmax [8] of 2.16 µg/mL and a Cmax [9] of 1.46 µg/mL. It also gave a Tmax [10] of 5.5 h, an AUC at 5 min [11] of 10 µg·h/mL and an Activity (Homo sapiens [12]) of 25%. For the same compound, the half-life [13] was 34.7 h, the Tmax [14] was 6 h and the Vd/F [15] was 1750 L. The Vd/F [16] was 4350 L, the half-life [17] was 27.7 h and the CL/F [18] was 743 mL/min. It also gave a CL/F [19] of 957 mL/min, a Tmax [20] of 5 h and an Activity (Homo sapiens [21]) of 15%. The CL/F [22] was 1830 mL/min, the Activity (Homo sapiens [23]) was 75% and the Activity (Homo sapiens [24]) was 25%. It also gave an Activity (Homo sapiens [25]) of 33%, a CL/F [26] of 823 mL/min and an Activity (Homo sapiens [27]) of 25%.
